Hits are enriched below; roughly 1% of the tested compounds scored in any of these assays.
BAP1 inh: inhibitors of human BAP1 deubiquitinase. 72,000 compounds, 0.48% hits. Q92560. calls only at 20 µM. recombinant BAP1, Ub-AMC hydrolysis fluorescence kinetic; stronger effect = lower value. AID 436;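 active = activity remaining at or below 50% of control, provided the compound also passes the data quality filters; inactive = the rest, including low values that fail the filters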
HePTP inh: inhibitors of human HePTP phosphatase. recombinant HePTP phosphatase activity, OD absorbance. inhibition, % at 20 µM. 110,000 compounds, 0.64% hits; in the data active = inhibition above about 50%
AP ELISA ortho: orthogonal test for alternative complement pathway inhibitors. Human serum alternative complement pathway, LPS-coated ELISA, C3 deposition; tested in compound mixtures. inhibition, % at 5 µM. 62,000 compounds, 0.08% hits;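 active = inhibition above 30% in each of the two pooled mixtures holding the compound, so the lower value exceeds 30%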
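Medium: diluted human serum in Mg2+-EGTA GVB++. Assay system: human serum complement alternative pathway, C3 deposition onto LPS. Also added: Plate-bound LPS. Technique: Anti-C3 ELISA, OD 450 nm. Measure: percent inhibition. Incubation: 1 h at 37 °C. Dosing: 5 µM each compound, pools of ten, 50 µM per pool.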
FXIIa inh mix: factor XIIa (human) inhibition, mixture screen | AID 684 | inhibition, % at 5 µM | purified FXIIa, fluorogenic substrate, pooled mixtures | P00748 | 62,000 compounds, 0.2% hits
FXIa mix inh: factor XIa (human) inhibition, mixture screen; purified FXIa, fluorogenic substrate, pooled mixtures; inhibition, % at 5 µM; 62,000 compounds, 0.19% hits;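 note: each value is inhibition by a whole ten-compound pool holding the compound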
Numbers stand for hits; 0 = inactive; - = no result shown. Cut-off read from the data, not from the text of the source, unless noted: active = inhibition above about 20% (passing the limit was not always enough); inactive = the rest.

SMILES	BAP1 inh	HePTP inh	AP ELISA ortho	FXIIa inh mix	FXIa mix inh
O=C(Nc1ccc(-c2nc3ccccc3[nH]2)cc1)c1cccc(Br)c1	-	102.5	-	-	-
N#C/C(=C/c1ccc([N+](=O)[O-])o1)C(=O)Nc1cccc(Br)c1	-	87	-	-	-
COC(=O)c1sc(NC(=O)CCc2ccccc2)c(C(=O)OC)c1C	-	104	-	-	-
COc1ccccc1-c1c(C)nn2c(N3CCCCCC3)cc(C)nc12	0	0	0	0	0
COc1ccc(CC(=O)Nc2ccc(-c3nc4ccccc4o3)c(O)c2)cc1OC	-	88.9	-	-	-
Cc1ccc(N2C(=O)NC(=O)/C(=C/c3cccc(OCC(=O)O)c3)C2=O)cc1	-	0	-	-	-
Cc1c(C(=O)Nc2ccc(NC(=O)c3ccco3)c(Cl)c2)cccc1[N+](=O)[O-]	-	0	-	-	-
C=CCOc1ccc(/C=C2/C(=O)NN(c3ccc(C(=O)OCC)cc3)C2=O)cc1OC	-	60	-	-	-
Cc1cc(-c2ccccc2C(=O)NCc2ccccc2)on1	0	0	0	0	26.7
CCC(=O)Nc1ccc(NC(=O)CSc2nnnn2C(C)C)cc1	0	0	0	0	27.3
CC(=O)C1=C(O)CCC1=N	0	0	39.1	0	0
O=C(O)C1Nc2ccc3ccccc3c2C2C=CCC12 (stereo unspecified)	-	101.9	-	-	-
c1ccc(-c2nnc3sc(-c4ccncc4)nn23)cc1	0	0	0	0	0
O=C(c1ccc(-c2ccccc2)cc1)N1CCN(C2CC3CCC2C3)CC1 (stereo unspecified)	-	71	-	-	-
Cc1csc(-c2cc3ccc(O)c(CN4CC5(C)CC4CC(C)(C)C5)c3oc2=O)n1 (stereo unspecified)	-	76	-	-	-
CC(C)c1ccc(N2C(=O)NC(=O)/C(=C/c3ccc(I)o3)C2=O)cc1	-	0	-	-	-
O=C(/C=C/c1ccco1)Nc1ccc(-c2nc3ccccc3s2)c(O)c1	-	104.0	-	-	-
O=C(O)c1ccc(Cl)c(-c2ccc(C=C3C(=O)c4ccccc4C3=O)o2)c1	-	104.1	-	-	-
COc1ccc(N2CSC3=C(C#N)C(c4ccc(OC)c(OC)c4)CC(=O)N3C2)c(OC)c1 (stereo unspecified)	0	0	0	0	0
O=C(O)C1Nc2c(C(=O)N3CCOCC3)cccc2C2C=CCC12 (stereo unspecified)	0	0	0	0	0
CC1=CC(C)(C)N(C(=O)CN2C(=O)C3CCCCC3C2=O)c2cc(C)ccc21 (stereo unspecified)	-	0	-	-	-
O=C1NN(c2ccc(F)c(Cl)c2)C(=O)/C1=C\c1ccco1	-	99	-	-	-
COc1ccc(CNc2ccc(Br)cc2C(=O)O)c(OC)c1	-	77.4	-	-	-
Nc1nonc1-c1nc2ccccc2n1CC(=O)Nc1ccc(F)cc1F	-	0	-	-	-
COc1cc([N+](=O)[O-])ccc1NC(=O)/C=C/c1ccc(OC)c(OC)c1	-	0	-	-	-
SMILES	BAP1 inh	HePTP inh	AP ELISA ortho	FXIIa inh mix	FXIa mix inh
O=C(N/N=C/c1ccc2c(c1)OCO2)c1sc2cc(Cl)ccc2c1Cl	-	57.7	-	-	-
COC(=O)C1=NN(C(=O)c2cccc([N+](=O)[O-])c2)C(O)(c2ccccc2)C1 (stereo unspecified)	-	104	-	-	-
O=C(O)C1Nc2ccc([N+](=O)[O-])cc2C2C=CCC12 (stereo unspecified)	-	103.5	-	-	-
COc1ccc2cc(CN(Cc3ccco3)Cc3nnnn3C3CCCCC3)c(=O)[nH]c2c1	0	0	0	0	0
COc1ccc(N2C(=O)c3ccc(C(=O)Nc4cc(Cl)ccc4C(=O)O)cc3C2=O)cc1	-	102	-	-	-
CC1=C(C)CC2C(=O)N(c3ccc(Cl)cc3Cl)C(=O)C2C1 (stereo unspecified)	-	0	-	-	-
CCOC(=O)c1sc2nc(SCC#N)n(CC3CCCO3)c(=O)c2c1C (stereo unspecified)	0	0	0	0	22
CCCCNC(=O)c1cc(-c2ccc(OC)cc2)nc2ccccc12	0	-	-	-	-
CCOc1ccccc1/C=C1/C(=O)NN(c2ccc(C)c(Cl)c2)C1=O	-	69	-	-	-
CCOC(=O)c1c(NC(=O)c2ccncc2)sc(C(C)=O)c1C	-	105	-	-	-
Cc1ccc([N+](=O)[O-])c2c1NC(c1ccc(Br)cc1)C1CC=CC21 (stereo unspecified)	-	0	-	-	-
O=C(CN(c1ccccc1)S(=O)(=O)c1ccccc1[N+](=O)[O-])Nc1ccccc1Br	-	0	-	-	-
CCOc1ccc(C(=O)Nc2ccc3oc(-c4ccncc4)nc3c2)cc1Cl	-	98.5	-	-	-
O=C(Nc1ccccc1I)c1ccccc1C(F)(F)F	-	0	-	-	-
Cc1ccc(-c2ccc(OCC(=O)Nc3ccc4c(c3)OCCO4)cc2)cc1	-	0	-	-	-
O=C(O)c1ccc(-c2ccc(C=C3C(=O)c4ccccc4C3=O)o2)cc1Cl	-	52.1	-	-	-
COC(=O)Cc1c(C)c2c(OCc3nn[nH]n3)cc(C)cc2oc1=O	0	0	0	24	0
O=C(CC12CC3CC(C1)CC(CC(=O)N1CCOCC1)(C3)C2)N1CCOCC1	-	0	-	-	-
